Test results as given in ChEMBL document CHEMBL3297702, “Improving photodynamic inactivation of bacteria in dentistry: highly effective and fast killing of oral key pathogens with novel tooth-colored type-II photosensitizers” (J Med Chem, 2014).
The source made the active and inactive calls. The calls are words filed in the database; no cut-off is given here.

Experiments:
[1] = system: Aggregatibacter actinomycetemcomitans; test: Photodynamic inactivation of Aggregatibacter actinomycetemcomitans ATCC 43718 assessed as reduction of log10 CFU at 1 uM incubated prior to irradiation with 150 j/cm'2 for 120 secs measured after 48 hrs by agar plating method relative to control; type: functional, Y4
Method in brief: (§1)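 A. actinomycetemcomitans ATCC 43718 cultured overnight in BHI broth under anaerobic conditions, 37 °C with shaking. Stationary-phase cells were spun down, taken up in PBS to 10^7–10^8/mL, and combined 1:1 with PS (final 0–250 µM) or water. After 10 s they were irradiated at 1260 ± 50 mW/cm2 or kept dark. Serial dilutions went onto BHI agar, incubated anaerobically at 37 °C for 48 h, and CFU were scored. Results are medians from 3 experiments × triplicate versus untreated controls.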

[2] = Stability of the compound in D2O at 90 degC after > 10 mins by NMR analysis; type: physicochemical
[3] = Stability of the compound in acidic medium at 60 uM at pH 2 after 5 to 30 mins by UV-vis spectra analysis; type: physicochemical; conditions: buffer, pH 2, 60 µM
Method in brief: (§2)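 UV-Vis absorption spectra recorded in buffer solutions at different pH values after 5 and 30 min incubation.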

[4] = Stability of the compound in basic medium at 60 uM at pH > 9 after 5 to 30 mins by UV-vis spectra analysis; type: physicochemical; method in brief: as §2
[5] = system: Enterococcus faecalis; test: Photodynamic inactivation of Enterococcus faecalis ATCC 29212 assessed as reduction of log10 CFU at 1 to 250 uM preincubated for 10 secs followed by irradiation with 150 j/cm'2 for 120 secs measured after 24 hrs by agar plating method; type: functional, organism-based
Method in brief: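 E. faecalis ATCC 29212, aerobic overnight BHI culture at 37 °C, was harvested at stationary phase and suspended in PBS at 10^7–10^8 bacteria/mL. It was mixed 1:1 with PS to 0–250 µM final, held 10 s, then illuminated (1260 ± 50 mW/cm2) or kept dark. Dilutions were plated on Mueller-Hinton agar, aerobic 37 °C 24 h, CFU counted. Medians of three independent triplicate experiments, referred to untreated controls.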

[6] = system: Streptococcus mutans; test: Photodynamic inactivation of Streptococcus mutans ATCC 25175 assessed as reduction of log10 CFU at 1 to 250 uM preincubated for 10 secs followed by irradiation with 50 j/cm'2 for 40 secs measured after 48 hrs by agar plating method; type: functional
[7] = system: Aggregatibacter actinomycetemcomitans; test: Photodynamic inactivation of Aggregatibacter actinomycetemcomitans ATCC 43718 assessed as reduction of log10 CFU at 1 to 250 uM incubated prior to irradiation with 25 j/cm'2 for 20 secs measured after 48 hrs by agar plating method; type: functional; conditions: Y4; method in brief: as §1
[8] = system: Streptococcus mutans; test: Photodynamic inactivation of Streptococcus mutans ATCC 25175 assessed as reduction of log10 CFU at 1 uM incubated prior to irradiation with 25 j/cm'2 for 20 secs measured after 48 hrs by agar plating method (reference value: <1 no unit); type: functional
[9] = system: Streptococcus mutans; test: Photodynamic inactivation of Streptococcus mutans ATCC 25175 assessed as reduction of log10 CFU at 1 uM incubated prior to irradiation with 50 j/cm'2 for 40 secs measured after 48 hrs by agar plating method (reference value: <1 no unit); type: functional
[10] = system: Streptococcus mutans; test: Photodynamic inactivation of Streptococcus mutans ATCC 25175 assessed as reduction of log10 CFU at 5 uM incubated prior to irradiation with 25 j/cm'2 for 20 secs measured after 48 hrs by agar plating method (reference value: <1 no unit); type: functional
[11] = system: Streptococcus mutans; test: Photodynamic inactivation of Streptococcus mutans ATCC 25175 assessed as reduction of log10 CFU at 100 uM incubated prior to irradiation with 50 j/cm'2 for 40 secs measured after 48 hrs by agar plating method (reference value: <1 no unit); type: functional
[12] = system: Actinomyces naeslundii; test: Photodynamic inactivation of Actinomyces naeslundii T14V assessed as reduction of log10 CFU at 1 uM incubated prior to irradiation with 150 j/cm'2 for 120 secs measured after 48 hrs by agar plating method (reference value: <1 no unit); type: functional
Method in brief: (§3)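 A. naeslundii T14V grown overnight at 37 °C, shaken, aerobically in BHI broth. Harvested at stationary phase, resuspended in PBS to 10^7–10^8 bacteria/mL (OD600). Mixed 1:1 with PS (final 0–250 µM) or water, 10 s incubation, then blue photopolymerizer light (1260 ± 50 mW/cm2) or dark. Tenfold dilutions plated on blood agar, aerobic 37 °C 48 h, CFU counted; medians of three independent experiments in triplicate.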

[13] = system: Actinomyces naeslundii; test: Photodynamic inactivation of Actinomyces naeslundii T14V assessed as reduction of log10 CFU at 5 uM incubated prior to irradiation with 25 j/cm'2 for 20 secs measured after 48 hrs by agar plating method (reference value: <1 no unit); type: functional; method in brief: as §3
[14] = system: Actinomyces naeslundii; test: Photodynamic inactivation of Actinomyces naeslundii T14V assessed as reduction of log10 CFU at 5 uM incubated prior to irradiation with 150 j/cm'2 for 120 secs measured after 48 hrs by agar plating method (reference value: <1 no unit); type: functional; method in brief: as §3
[15] = system: Actinomyces naeslundii; test: Photodynamic inactivation of Actinomyces naeslundii T14V assessed as reduction of log10 CFU at 10 uM incubated prior to irradiation with 50 j/cm'2 for 40 secs measured after 48 hrs by agar plating method (reference value: <1 no unit); type: functional; method in brief: as §3
[16] = system: Actinomyces naeslundii; test: Photodynamic inactivation of Actinomyces naeslundii T14V assessed as reduction of log10 CFU at 100 uM incubated prior to irradiation with 25 j/cm'2 for 20 secs measured after 48 hrs by agar plating method (reference value: <1 no unit); type: functional; method in brief: as §3
[17] = system: Actinomyces naeslundii; test: Photodynamic inactivation of Actinomyces naeslundii T14V assessed as reduction of log10 CFU at 100 uM incubated prior to irradiation with 150 j/cm'2 for 120 secs measured after 48 hrs by agar plating method (reference value: <1 no unit); type: functional; method in brief: as §3
[18] = system: Aggregatibacter actinomycetemcomitans; test: Photodynamic inactivation of Aggregatibacter actinomycetemcomitans ATCC 43718 assessed as reduction of log10 CFU at 1 uM incubated prior to irradiation with 25 j/cm'2 for 20 secs measured after 48 hrs by agar plating method relative to control; type: functional, Y4; method in brief: as §1
[19] = system: Aggregatibacter actinomycetemcomitans; test: Photodynamic inactivation of Aggregatibacter actinomycetemcomitans ATCC 43718 assessed as reduction of log10 CFU at 5 uM incubated prior to irradiation with 50 j/cm'2 for 40 secs measured after 48 hrs by agar plating method (reference value: <1 no unit); type: functional, Y4; method in brief: as §1
[20] = system: Aggregatibacter actinomycetemcomitans; test: Photodynamic inactivation of Aggregatibacter actinomycetemcomitans ATCC 43718 assessed as reduction of log10 CFU at 5 uM incubated prior to irradiation with 150 j/cm'2 for 120 secs measured after 48 hrs by agar plating method relative to control; type: functional, Y4; method in brief: as §1
[21] = system: Aggregatibacter actinomycetemcomitans; test: Photodynamic inactivation of Aggregatibacter actinomycetemcomitans ATCC 43718 assessed as reduction of log10 CFU at 10 uM incubated prior to irradiation with 25 j/cm'2 for 20 secs measured after 48 hrs by agar plating method relative to control; type: functional, Y4; method in brief: as §1
[22] = system: Aggregatibacter actinomycetemcomitans; test: Photodynamic inactivation of Aggregatibacter actinomycetemcomitans ATCC 43718 assessed as reduction of log10 CFU at 100 uM incubated prior to irradiation with 25 j/cm'2 for 20 secs measured after 48 hrs by agar plating method relative to control; type: functional, Y4; method in brief: as §1

SMILES	log10cfu [1]	Stability [2]	Stability [3]	Stability [4]	Activity [5]	Activity [6]	Activity [7]	log10cfu [8]	log10cfu [9]	log10cfu [10]	log10cfu [11]	log10cfu [12]	log10cfu [13]	log10cfu [14]	log10cfu [15]	log10cfu [16]	log10cfu [17]	log10cfu [18]	log10cfu [19]	log10cfu [20]	other results
O=C1C(C[n+]2ccccc2)=Cc2cccc3cccc1c23.[Cl-]	>6	Stable	Stable	Unstable	Active	Active	Active	<1	<1	<3	>6	<5	<3	> 5	> 5	> 5	> 5	<3	>6	>6	log10cfu [21]: >6; log10cfu [22]: >6
C[N+](C)(C)CC1=Cc2cccc3cccc(c23)C1=O.[Cl-]		Stable	Stable	Unstable	Active	Active	Active														
C[N+](C)(CCO)CC1=Cc2cccc3cccc(c23)C1=O.[Cl-]	>6							<1	<1	<1	>6	<1	<1	<5	<5	> 5	> 5	<1	<3	>6	log10cfu [21]: <3; log10cfu [22]: > 3
